Active and inactive are the calls of the source.
Experiments:
[1] = biological target: T1, Voltage-dependent T-type calcium channel subunit alpha-1H (Homo sapiens, UniProt O95180); assay: Inhibition of human CaV3.2 expressed in HEK293 cells assessed as suppression of T-current amplitude by measuring remaining activity at 3 uM after 10 mins by whole cell patch clamp method relative to control; type: cell-based
How it was run: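 HEK293 cells stably expressing human Cav3.2 were recorded by whole-cell patch clamp, holding at −90 mV with a 30 mV test pulse evoking Ba²⁺ currents. Remaining T-current after 3 μM compound is given as % of control; some entries were measured at 1 μM.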

[2] = biological target: T1, Voltage-dependent T-type calcium channel subunit alpha-1H; assay: Inhibition of human CaV3.2 expressed in HEK293 cells assessed as suppression of T-current amplitude after 10 mins by whole cell patch clamp method; type: cell-based
How it was run: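 Whole-cell patch clamp was done on HEK293 cells stably expressing human Cav3.2. Membrane was held at −90 mV and Ba²⁺ currents were evoked by a 30 mV test pulse. IC50 was derived from T-current suppression.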

[3] = biological target: Voltage-dependent T-type calcium channel subunit alpha-1G (Homo sapiens, UniProt O43497); assay: Inhibition of human CaV3.1 expressed in HEK293 cells assessed as suppression of T-current after 10 mins by whole cell patch clamp method; type: cell-based
Voltage-dependent T-type calcium channel subunit alpha-1G, sequence (O43497 whole entry): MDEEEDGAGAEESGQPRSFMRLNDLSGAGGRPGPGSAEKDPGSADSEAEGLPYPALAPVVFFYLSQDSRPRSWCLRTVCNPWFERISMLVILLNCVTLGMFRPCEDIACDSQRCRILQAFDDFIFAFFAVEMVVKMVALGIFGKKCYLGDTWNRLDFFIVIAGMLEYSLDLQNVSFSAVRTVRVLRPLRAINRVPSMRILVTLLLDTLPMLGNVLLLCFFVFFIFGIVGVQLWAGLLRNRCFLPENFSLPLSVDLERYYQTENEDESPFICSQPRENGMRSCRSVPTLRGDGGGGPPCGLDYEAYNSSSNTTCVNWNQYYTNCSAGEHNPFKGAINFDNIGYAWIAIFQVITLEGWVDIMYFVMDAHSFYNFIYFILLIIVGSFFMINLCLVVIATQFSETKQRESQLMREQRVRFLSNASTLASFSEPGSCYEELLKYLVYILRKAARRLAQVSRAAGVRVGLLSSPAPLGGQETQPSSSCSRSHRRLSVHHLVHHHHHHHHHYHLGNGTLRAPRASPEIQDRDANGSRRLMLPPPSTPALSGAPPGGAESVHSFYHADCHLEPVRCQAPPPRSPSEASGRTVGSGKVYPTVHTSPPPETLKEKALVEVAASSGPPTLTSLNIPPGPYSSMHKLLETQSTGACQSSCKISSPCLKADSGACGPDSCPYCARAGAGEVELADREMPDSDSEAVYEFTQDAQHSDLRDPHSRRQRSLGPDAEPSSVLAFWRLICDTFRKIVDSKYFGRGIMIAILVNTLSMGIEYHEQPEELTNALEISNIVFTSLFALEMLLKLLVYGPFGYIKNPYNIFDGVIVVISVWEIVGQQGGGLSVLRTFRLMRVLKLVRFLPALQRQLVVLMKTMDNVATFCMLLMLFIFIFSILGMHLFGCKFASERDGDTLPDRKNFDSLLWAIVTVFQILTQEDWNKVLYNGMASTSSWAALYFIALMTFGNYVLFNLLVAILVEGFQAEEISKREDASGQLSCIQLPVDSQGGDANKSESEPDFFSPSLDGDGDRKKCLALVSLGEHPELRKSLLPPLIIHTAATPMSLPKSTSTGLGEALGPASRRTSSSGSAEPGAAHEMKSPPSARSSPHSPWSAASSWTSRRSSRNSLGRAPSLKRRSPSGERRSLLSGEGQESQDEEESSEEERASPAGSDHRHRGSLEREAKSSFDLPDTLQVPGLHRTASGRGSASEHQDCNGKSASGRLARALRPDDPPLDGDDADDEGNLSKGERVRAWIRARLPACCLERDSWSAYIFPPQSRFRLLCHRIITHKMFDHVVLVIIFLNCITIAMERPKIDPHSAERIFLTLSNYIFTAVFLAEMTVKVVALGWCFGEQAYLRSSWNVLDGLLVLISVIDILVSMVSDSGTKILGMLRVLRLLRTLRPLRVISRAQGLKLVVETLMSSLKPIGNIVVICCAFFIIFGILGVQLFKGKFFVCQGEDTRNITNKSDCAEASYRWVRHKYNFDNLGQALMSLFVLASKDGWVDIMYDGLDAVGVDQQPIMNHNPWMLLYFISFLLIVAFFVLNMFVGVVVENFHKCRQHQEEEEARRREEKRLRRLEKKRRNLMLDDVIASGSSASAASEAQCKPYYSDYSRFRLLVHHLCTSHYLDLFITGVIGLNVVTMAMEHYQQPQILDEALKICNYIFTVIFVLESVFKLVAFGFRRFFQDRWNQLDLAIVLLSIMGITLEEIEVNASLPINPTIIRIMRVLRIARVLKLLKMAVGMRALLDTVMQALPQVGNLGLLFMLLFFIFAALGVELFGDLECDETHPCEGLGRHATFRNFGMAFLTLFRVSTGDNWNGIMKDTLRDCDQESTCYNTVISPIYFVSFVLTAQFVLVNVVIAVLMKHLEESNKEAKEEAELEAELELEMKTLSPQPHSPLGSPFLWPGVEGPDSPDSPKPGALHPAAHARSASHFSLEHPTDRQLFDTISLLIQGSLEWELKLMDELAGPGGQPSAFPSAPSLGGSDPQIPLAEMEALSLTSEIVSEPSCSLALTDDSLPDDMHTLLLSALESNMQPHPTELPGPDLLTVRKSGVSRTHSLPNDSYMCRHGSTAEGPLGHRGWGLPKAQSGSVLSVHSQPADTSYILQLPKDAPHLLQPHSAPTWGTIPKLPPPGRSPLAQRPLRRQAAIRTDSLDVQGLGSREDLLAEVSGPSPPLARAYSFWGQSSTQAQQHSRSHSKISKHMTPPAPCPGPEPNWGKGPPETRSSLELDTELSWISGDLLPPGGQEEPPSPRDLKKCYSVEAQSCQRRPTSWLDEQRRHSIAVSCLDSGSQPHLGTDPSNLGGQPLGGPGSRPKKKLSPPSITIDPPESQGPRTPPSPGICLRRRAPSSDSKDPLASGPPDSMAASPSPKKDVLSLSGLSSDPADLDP

[4] = Inhibition of T-type calcium channel (unknown origin); parameters: species or system Homo sapiens
Mus musculus [5] = assay: Antihyperalgesic activity in ddY mouse assessed as suppression of partial sciatic nerve ligation-induced mechanical allodynia at 10 mg/kg, ip administered 7 days by Von Frey test; type: functional, organism-based
How it was run: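 Male ddY mice (18–25 g) had the right sciatic nerve partially ligated under isoflurane and were tested one week later. Dosing was i.p. as a suspension in 0.5% carboxymethyl cellulose sodium, with vehicle-treated sham and PSNL groups. Ipsilateral hindpaw threshold was measured by von Frey up-down method before ligation and 0–90 min after injection. Data are mean with S.E.M. (5–11 mice), analysed non-parametrically.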

Mus musculus [6] = assay: Antihyperalgesic activity in ddY mouse assessed as suppression of partial sciatic nerve ligation-induced mechanical allodynia at 20 mg/kg, ip administered 7 days by Von Frey test; type: functional, organism-based
How it was run: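 Male ddY mice (18–25 g) had the right sciatic nerve partially ligated under isoflurane and were tested 7 days later. Compound was suspended in 0.5% CMC-Na and given i.p. Ipsilateral hindpaw threshold was measured by von Frey up-down method before ligation and over 0–90 min post-dose. Data are mean ± S.E.M. (5–11 mice) with non-parametric statistics.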

[7] = Inhibition of T-type calcium channel in human Jurkat cells assessed as suppression of thapsigargin-induced intracellular calcium flux after 1 hr by indo-1 dye-based spectrofluorometric method; type: cell-based

T1 sequence (O95180 whole entry): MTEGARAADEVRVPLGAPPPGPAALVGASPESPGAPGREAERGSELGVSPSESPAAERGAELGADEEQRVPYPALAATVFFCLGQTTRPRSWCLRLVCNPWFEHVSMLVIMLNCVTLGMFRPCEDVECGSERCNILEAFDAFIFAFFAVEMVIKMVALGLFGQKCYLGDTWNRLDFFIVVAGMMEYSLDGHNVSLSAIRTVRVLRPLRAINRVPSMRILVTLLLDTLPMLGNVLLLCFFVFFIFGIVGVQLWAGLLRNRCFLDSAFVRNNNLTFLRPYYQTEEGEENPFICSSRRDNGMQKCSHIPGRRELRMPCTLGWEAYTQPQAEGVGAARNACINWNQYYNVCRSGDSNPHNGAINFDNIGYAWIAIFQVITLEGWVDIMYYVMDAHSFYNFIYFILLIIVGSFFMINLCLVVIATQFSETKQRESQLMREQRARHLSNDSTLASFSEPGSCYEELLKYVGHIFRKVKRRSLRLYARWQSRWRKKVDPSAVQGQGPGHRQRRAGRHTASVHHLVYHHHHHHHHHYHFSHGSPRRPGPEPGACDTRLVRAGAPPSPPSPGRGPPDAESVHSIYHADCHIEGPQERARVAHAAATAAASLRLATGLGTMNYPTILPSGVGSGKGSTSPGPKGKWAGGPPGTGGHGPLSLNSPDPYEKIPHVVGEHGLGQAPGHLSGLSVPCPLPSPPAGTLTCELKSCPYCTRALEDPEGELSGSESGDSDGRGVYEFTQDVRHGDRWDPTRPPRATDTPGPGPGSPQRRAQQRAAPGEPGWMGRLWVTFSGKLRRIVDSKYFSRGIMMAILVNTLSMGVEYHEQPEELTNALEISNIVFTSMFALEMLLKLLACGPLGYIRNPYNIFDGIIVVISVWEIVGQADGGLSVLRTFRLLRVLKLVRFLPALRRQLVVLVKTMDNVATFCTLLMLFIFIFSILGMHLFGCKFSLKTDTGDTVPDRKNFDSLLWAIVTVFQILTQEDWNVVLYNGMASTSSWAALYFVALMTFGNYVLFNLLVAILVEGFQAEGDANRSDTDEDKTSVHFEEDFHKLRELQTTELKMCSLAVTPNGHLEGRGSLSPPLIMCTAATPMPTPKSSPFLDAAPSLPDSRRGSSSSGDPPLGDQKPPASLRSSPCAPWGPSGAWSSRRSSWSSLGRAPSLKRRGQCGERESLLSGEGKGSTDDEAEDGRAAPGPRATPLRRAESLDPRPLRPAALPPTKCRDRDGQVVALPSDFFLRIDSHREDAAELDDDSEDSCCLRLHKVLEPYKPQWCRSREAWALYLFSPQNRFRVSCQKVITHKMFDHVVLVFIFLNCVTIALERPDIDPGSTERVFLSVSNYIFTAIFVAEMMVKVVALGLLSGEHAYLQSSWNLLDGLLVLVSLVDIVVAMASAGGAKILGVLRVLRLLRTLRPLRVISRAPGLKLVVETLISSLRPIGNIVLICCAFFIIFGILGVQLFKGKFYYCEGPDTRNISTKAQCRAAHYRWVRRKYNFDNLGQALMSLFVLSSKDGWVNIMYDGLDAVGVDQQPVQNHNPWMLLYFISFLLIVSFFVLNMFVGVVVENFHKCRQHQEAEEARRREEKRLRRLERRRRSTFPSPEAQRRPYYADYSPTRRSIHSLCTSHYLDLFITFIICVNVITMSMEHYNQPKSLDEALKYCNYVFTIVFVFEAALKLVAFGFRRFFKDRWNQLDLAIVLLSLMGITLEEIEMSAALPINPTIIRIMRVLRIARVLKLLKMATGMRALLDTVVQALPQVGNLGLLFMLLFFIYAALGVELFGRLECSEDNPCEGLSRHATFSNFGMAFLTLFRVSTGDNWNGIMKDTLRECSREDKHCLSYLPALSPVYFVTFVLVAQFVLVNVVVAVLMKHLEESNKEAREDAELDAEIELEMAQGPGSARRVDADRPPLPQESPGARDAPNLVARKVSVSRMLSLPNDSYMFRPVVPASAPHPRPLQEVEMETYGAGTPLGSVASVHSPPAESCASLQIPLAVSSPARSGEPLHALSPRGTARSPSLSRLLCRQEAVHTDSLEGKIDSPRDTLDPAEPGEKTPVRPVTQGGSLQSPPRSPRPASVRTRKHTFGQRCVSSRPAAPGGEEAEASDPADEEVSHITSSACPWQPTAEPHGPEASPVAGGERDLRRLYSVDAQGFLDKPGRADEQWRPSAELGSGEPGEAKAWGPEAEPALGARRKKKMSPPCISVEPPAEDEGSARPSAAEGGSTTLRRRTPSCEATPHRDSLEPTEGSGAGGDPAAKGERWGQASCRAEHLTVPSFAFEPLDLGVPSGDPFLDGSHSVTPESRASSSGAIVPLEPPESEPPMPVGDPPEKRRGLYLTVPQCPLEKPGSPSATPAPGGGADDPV

SMILES	Activity [1] [%]	further results
C=CCc1c(O)cc2c(c1O)C(=O)CC(c1ccc(Cl)cc1)O2 (configuration not stated)	51.9	–
COc1ccc(C2CC(=O)c3c(ccc(CC=C(C)C)c3O)O2)cc1 (configuration not stated)	81.9	–
CC(C)=CCc1c(O)cc(O)c2c1O[C@H](c1ccc(O)cc1)CC2=O	–	IC50 [2]: 1000 nM; IC50 [3]: 1000 nM
CC(C)=CCc1ccc2c(c1O)C(=O)CC(c1ccc(Cl)cc1)O2 (configuration not stated)	78.5	–
C=CCc1c(O)cc2c(c1O)C(=O)CC(c1ccc(OC)cc1)O2 (configuration not stated)	50.8	–
C=CCc1ccc2c(c1O)C(=O)CC(c1ccc(C)cc1)O2 (configuration not stated)	72.7	–
CCC(=CCc1c(O)cc2c(c1O)C(=O)CC(c1ccc(O)cc1)O2)CC (configuration not stated)	22.2	IC50 [2]: 260 nM
COc1ccc(C2CC(=O)c3c(cc(O)c(CC=C(C)C)c3O)O2)cc1 (configuration not stated)	47.6	–
C=CCc1c(O)cc2c(c1O)C(=O)CC(c1ccccc1)O2 (configuration not stated)	70.1	–
O=C1CC(c2ccc(O)cc2)Oc2cc(O)c(CC=C3CCCC3)c(O)c21 (configuration not stated)	1.44	IC50 [2]: 460 nM
CC(C)=CCc1c(O)cc2c(c1O)C(=O)CC(c1cccc(O)c1O)O2 (configuration not stated)	67.1	–
CC(C)=CCc1c(O)cc2c(c1O)C(=O)CC(c1ccccc1O)O2 (configuration not stated)	2.04	IC50 [2]: 640 nM
O=C1CC(c2ccc(O)cc2)Oc2cc(O)c(CCC3CCCC3)c(O)c21 (configuration not stated)	5.42	IC50 [2]: 500 nM
CCC(CC)CCc1c(O)cc2c(c1O)C(=O)CC(c1ccc(O)cc1)O2 (configuration not stated)	10.1	–
CC(C)=CCc1c(O)cc2c(c1O)C(=O)CC(c1cc(O)cc(O)c1)O2 (configuration not stated)	80.9	–
C=CCc1ccc2c(c1O)C(=O)CC(c1ccc(Cl)cc1)O2 (configuration not stated)	35.9	–
CCOc1ccc(C2CC(=O)c3c(ccc(CC=C(CC)CC)c3O)O2)cc1 (configuration not stated)	57.8	–
C=CCc1ccc2c(c1O)C(=O)CC(c1ccccc1)O2 (configuration not stated)	90.1	–
CC(C)CCc1c(O)cc2c(c1O)C(=O)CC(c1ccc(O)cc1)O2 (configuration not stated)	1.69	IC50 [2]: 480 nM
C=CCc1c(O)cc2c(c1O)C(=O)CC(c1ccccc1O)O2 (configuration not stated)	63	–
CCC(=CCc1ccc2c(c1O)C(=O)CC(c1ccccc1O)O2)CC (configuration not stated)	16.1	–

SMILES	Activity [1] [%]	further results
C=C(C)[C@H](CC=C(C)C)Cc1c(O)cc(O)c2c1O[C@H](c1ccc(O)cc1O)CC2=O [SOPHORAFLAVANONE G]	–	IC50 [2]: 1000 nM; IC50 [3]: 1000 nM
CC(C)=CCc1c(O)cc2c(c1O)C(=O)CC(c1c(O)cccc1O)O2 (configuration not stated)	10.3	–
CC(C)=CCc1c(O)cc2c(c1O)C(=O)CC(c1ccc(Cl)cc1)O2 (configuration not stated)	59.7	–
CC(C)=CCc1ccc2c(c1O)C(=O)CC(c1ccc(C)cc1)O2 (configuration not stated)	103	–
CCCC(=CCc1c(O)cc2c(c1O)C(=O)CC(c1ccc(O)cc1)O2)CCC (configuration not stated)	36.8	–
CC(C)=CCc1c(O)cc2c(c1O)C(=O)CC(c1ccccc1)O2 (configuration not stated)	72.6	–
CCC1(C)CC(=O)NC1=O (configuration not stated) [ETHOSUXIMIDE]	–	IC50 [4]: 600 µM
CC(C)=CCc1c(O)cc2c(c1O)C(=O)CC(c1ccc(O)c(O)c1)O2 (configuration not stated)	14.7	–
C=CCc1ccc2c(c1O)C(=O)CC(c1ccc(OC)cc1)O2 (configuration not stated)	59	–
CC(C)=CCc1ccc2c(c1O)C(=O)CC(c1ccccc1)O2 (configuration not stated)	100	–
CC(C)=CCc1c(O)cc2c(c1O)C(=O)CC(c1ccc(O)cc1)O2 (racemic)	12.8	IC50 [2]: 1000 nM; Activity (Mus musculus [5]): inactive; IC50 [3]: 1000 nM
CC(C)=CCc1c(O)cc2c(c1O)C(=O)CC(c1cccc(O)c1)O2 (configuration not stated)	2.09	IC50 [2]: 1020 nM
C=CCc1c(O)cc2c(c1O)C(=O)CC(c1cc(O)cc(O)c1)O2 (configuration not stated)	74.8	–
C=CCc1c(O)cc2c(c1O)C(=O)CC(c1cccc(O)c1)O2 (configuration not stated)	76.8	–
C=CCc1ccc2c(c1O)C(=O)CC(c1ccc(OCC)cc1)O2 (configuration not stated)	65.2	–
CCC(=CCc1c(O)cc2c(c1O)C(=O)CC(c1ccccc1O)O2)CC (configuration not stated)	0.33	IC50 [2]: 390 nM; Activity (Mus musculus [5]): Active; Activity (Mus musculus [6]): Active
C=CCc1c(O)cc2c(c1O)C(=O)CC(c1ccc(O)c(O)c1)O2 (configuration not stated)	86.7	–
COCC(=O)O[C@]1(CCN(C)CCCc2nc3ccccc3[nH]2)CCc2cc(F)ccc2[C@@H]1C(C)C [MIBEFRADIL]	–	IC50 [7]: 1000 nM
CC(C)=CCc1ccc2c(c1O)C(=O)CC(c1ccccc1O)O2 (configuration not stated)	3.77	IC50 [2]: 1250 nM
C=CCc1ccc2c(c1O)C(=O)CC(c1ccccc1O)O2 (configuration not stated)	32	–
C=CCc1c(O)cc2c(c1O)C(=O)CC(c1cccc(O)c1O)O2 (configuration not stated)	83.8	–

From ChEMBL document CHEMBL4229462, “Design and synthesis of novel anti-hyperalgesic agents based on 6-prenylnaringenin as the T-type calcium channel blockers” (Bioorg Med Chem, 2018)
